Measurements taken from ChEMBL document CHEMBL1139350, “Modulation of Wnt signaling through inhibition of secreted frizzled-related protein I (sFRP-1) with N-substituted piperidinyl diphenylsulfonyl sulfonamides” (J Med Chem, 2009).

Legend:
Type in all cases: ADME, Microsome
[1] = Metabolic stability in human liver microsomes assessed as half life
How it was run: (§1)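 Stability in human or rat liver microsomes with compound at 1 µM, from DMSO solution.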

[2] = Metabolic stability in rat liver microsomes assessed as half life; how it was run: as §1
[3] = Metabolic stability in human liver microsomes assessed as half life in presence of NADPH
How it was run: (§2)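 Advanced stability in human or rat liver microsomes run with NADPH, with and without UDPGA, on compound from 1 µM DMSO solution.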

[4] = Metabolic stability in rat liver microsomes assessed as half life in presence of NADPH; how it was run: as §2

half-life [1] [min]	half-life [2] [min]	half-life [3] [min]	half-life [4] [min]	Structure (SMILES)
> 5	> 8	–	–	CC(C)(C)CCN1CCC[C@H]1C(=O)N1CCC(NS(=O)(=O)c2cc(S(=O)(=O)c3ccccc3)ccc2C(F)(F)F)CC1
> 1	> 1	–	–	CC(C)(C)OC(=O)N1CCC[C@H]1C(=O)N1CCC(NS(=O)(=O)c2cc(S(=O)(=O)c3ccccc3)ccc2C(F)(F)F)CC1

Further lines, the compound ahead of its results:

Structure (SMILES)	half-life [1] [min]	half-life [2] [min]	half-life [3] [min]	half-life [4] [min]
CC(C)(C)NC(=O)N1CCC[C@H]1C(=O)N1CCC(NS(=O)(=O)c2cc(S(=O)(=O)c3ccccc3)ccc2C(F)(F)F)CC1	> 2	> 3	–	–
O=S(=O)(NC1CCNCC1)c1cc(S(=O)(=O)c2ccccc2)ccc1C(F)(F)F	–	–	> 60	> 60
CC(C)(C)CC(=O)N1CCC[C@H]1C(=O)N1CCC(NS(=O)(=O)c2cc(S(=O)(=O)c3ccccc3)ccc2C(F)(F)F)CC1	> 1	> 3	–	–
